Data as given in ChEMBL document CHEMBL3627708, “A multifunctional, light-activated prochelator inhibits UVA-induced oxidative stress” (Bioorg Med Chem Lett, 2015).
Active and inactive are the calls of the source. The calls are words filed in the database; no cut-off is given here.

Columns and labels:
[1] = Cytotoxicity against human ARPE19 cells assessed as cell viability at <25 uM after 72 hrs by Cell Titer Blue assay; assay type: cell-based; settings: arpe-19, 72 h
Summary of the method: (§1)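 ARPE-19 cells incubated with compound for 24 h or extended to 72 h, doses up to 100 µM, then assessed for cytotoxicity.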

[2] = Cytotoxicity against human ARPE19 cells assessed as cell viability at 75 to 100 uM after 72 hrs by Cell Titer Blue assay; assay type: cell-based; settings: arpe-19, 72 h; summary of the method: as §1
[3] = Metal chelating activity assessed as formation of compound-Fe3+ complex by measuring free calcein level at 10 uM after 1 hr by fluorescence-based microplate assay in absence of UVA irradiation; assay type: physicochemical
Summary of the method: (§2)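 Calcein competition in PBS: 2 µM calcein with 2 µM (NH4)2Fe(SO4)2, forming Fe3+(calcein) in situ. Compound added at 10 µM, with or without 15 s photolysis in a photoreactor (λmax 350 nm). Calcein emission recorded 1 h after photolysis; triplicate, SD.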

[4] = Inhibition of Fe-dependent reactive oxygen species formation after 1 hr by H2DCF-DA-based fluorescence assay; assay type: functional
Summary of the method: (§3)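 H2DCF (20 µM) in PBS pH 7.4 with 10 µM FeCl3, 10 µM NTA, 1 mM ascorbic acid and 1 mM H2O2. Wells dosed with chelator or prochelator, the latter either irradiated (+) or not irradiated (−) with UVA. DCF fluorescence read at ex 485/em 535 nm. Background from wells with only H2DCF and buffer subtracted.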

[5] = Cytotoxicity against human ARPE19 cells assessed as cell viability up to 100 uM after 24 hrs by Cell Titer Blue assay; assay type: cell-based; settings: arpe-19, 24 h; summary of the method: as §1
[6] = Metal chelating activity assessed as formation of compound-Fe3+ complex by measuring free calcein level at 10 uM irradiated with UVA for 15 secs measured after 1 hr by fluorescence-based microplate assay; assay type: physicochemical; summary of the method: as §2
ARPE-19 [7] = assay: Cytoprotective activity in human ARPE19 cells assessed as reduction of UVA radiation-mediated cell death at 5 to 100 uM preincubated for 2 hrs followed by 40 mins UVA irradiation measured after 5 hrs by LDH release assay; assay type: functional, cell-based
Summary of the method: (§4)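 ARPE-19 retinal pigment epithelial cells pre-treated 2 h with compound (5–100 µM range tested), then exposed to UVA for 40 min at 600 kJ/m2. Cell death read 5 h after irradiation; triplicate wells per treatment, normalized to cells treated with 2% Triton X-100.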

[8] = […] of Fe-dependent reactive oxygen species formation after 90 mins by H2DCF-DA-based fluorescence assay; assay type: physicochemical; settings: 1.5 h
Summary of the method: (§5)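 H2DCF (20 µM) oxidation to DCF driven by 10 µM FeCl3, 10 µM NTA, 1 mM H2O2 and 1 mM ascorbate in PBS pH 7.4. Compound tested over a concentration range alongside trolox. Control wells hold Fe, NTA, H2O2 and ascorbate only. DCF read at ex 485/em 535 nm.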

[9] = Inhibition of Fe-dependent reactive oxygen species formation at 10 to 100 uM after 1 hr by H2DCF-DA-based fluorescence assay in absence of UVA irradiation; assay type: functional; summary of the method: as §3
[10] = Inhibition of Fe-dependent reactive oxygen species formation at 200 uM after 1 hr by H2DCF-DA-based fluorescence assay in absence of UVA irradiation; assay type: functional; summary of the method: as §3
ARPE-19 [11] = assay: Cytoprotective activity in human ARPE19 cells assessed as reduction of UVA radiation-mediated cell death at < 50 uM preincubated for 2 hrs followed by 40 mins UVA irradiation measured after 5 hrs by LDH release assay; assay type: functional, cell-based; summary of the method: as §4
[12] = Photoconversion of the compound in PBS buffer assessed as time required to show umbelliferone peak at 50 uM irradiated with UVA for 75 secs by LC-MS analysis; assay type: physicochemical; settings: 75 s
Summary of the method: (§6)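 Prochelator solutions analysed by LC-MS before and after UVA irradiation. New peaks identified by matching elution times and mass spectra to authentic umbelliferone and HAPI.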

[13] = Inhibition of Fe-dependent reactive oxygen species formation at 10 to 200 uM irradiated with UVA for 15 secs measured after 1 hr by H2DCF-DA-based fluorescence assay; assay type: functional; summary of the method: as §3
ARPE-19 [14] = assay: Cytoprotective activity in human ARPE19 cells assessed as reduction of UVA radiation-mediated cell death at 75 to 100 uM preincubated for 2 hrs followed by 40 mins UVA irradiation measured after 5 hrs by LDH release assay; assay type: functional, cell-based; summary of the method: as §4
[15] = Photoconversion of the compound in PBS buffer assessed as time required to show HAPI peak at 50 uM irradiated with UVA for 75 secs by LC-MS analysis; assay type: physicochemical; settings: 75 s; summary of the method: as §6
[16] = Inhibition of Fe-dependent reactive oxygen species formation at 10 to 5000 uM after 90 mins by H2DCF-DA-based fluorescence assay; assay type: functional; summary of the method: as §5

Structure (SMILES) | Activity [1] | Activity [2] | Activity [3] | inhibition [4] | Activity [5] | Activity [6] | Activity (ARPE-19 [7]) | Activity [8] | inhibition [9] | inhibition [10] | Activity (ARPE-19 [11]) | Time [12] [min] | inhibition [13] | Activity (ARPE-19 [14]) | Time [15] [min] | inhibition [16]
C/C(=N\NC(=O)c1ccncc1)c1ccccc1O | Non-toxic | Toxic | Active | Dose-dependent effect | Non-toxic | Active | Active | – | – | – | – | – | – | – | – | –
O=c1ccc2ccc(O)cc2o1 [UMBELLIFERONE] | – | – | – | – | Non-toxic | – | inactive | Dose-dependent effect | – | – | – | – | – | – | – | –
C/C(=N\NC(=O)c1ccncc1)c1ccccc1OC(=O)/C=C/c1ccc(O)cc1O | Non-toxic | Toxic | Not Active | – | Non-toxic | Active | – | – | inactive | Active | Active | 8.3 | Active | inactive | 11.7 | –
Cc1c(C)c2c(c(C)c1O)CCC(C)(C(=O)O)O2 (stereo not drawn) | – | – | – | – | – | – | – | – | – | – | – | – | – | – | – | Active
